Data published in PubChem BioAssay.
The source made the active and inactive calls.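 Rule for the calls, unless noted: active = viability at or below 30% in both replicate assays; inconclusive = viability at or below 30% in just one of the two assays; inactive = the rest.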

Assays:
[1] = Her2 expression decrease, cell viability multiplex – SKBR3 breast tumor cells, AlphaScreen, ATP viability, primary screen (AID 461;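 active = Her2 level under about 52% in both replicate screens, with viability over 70% of control, limit read from the data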;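 for Her2 level: lower value means less Her2 protein in the cells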;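 for viability: percent of carrier control wells set as 100% viability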); details: SKBR3 Her2 protein level, 18-24 h, measured here: SKBR3 viability, ATP luminescence, at 10 µM
[2] = biological target: Receptor tyrosine-protein kinase erbB-2 (Homo sapiens) (UniProt P04626); test: as above; details: 18-24 h, at 10 µM, stronger effect = lower value
[3] = reduced viability of SK-BR-3 breast cancer cells – cell-based, 24 h, human, pilot screen (AID 572;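 active = viability at or below 10% of carrier control in both of two separate runs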;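 note: compound exposure lasted between 18 and 24 h rather than exactly 24 h; 100% = carrier-treated control wells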); details: SK-BR-3 viability, CellTiter-Glo luminescence, at 10 µM, stronger effect = lower value
[4] = HUVEC growth inhibition – cell-based, human, primary screen (AID 575); details: HUVEC proliferation, CellTiter-Glo luminescence, 72 h; at 10 µM; stronger effect = lower value;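 note: 100% = median of untreated cell wells with 0.1% DMSO on each plate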
How it was run: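 Assay system: Primary human umbilical vein endothelial cells | Quantity: 1250 cells per well | Medium: Supplemented EBM, 2% fetal bovine serum | Detection: CellTiter-Glo luminescence measuring cellular ATP | Read-out: % viability vs DMSO wells | Plate: Collagen-coated 384-well format | Times: 72 h exposure, 37 °C, 5% CO2, 30 min RT equilibration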

[5] = H69AR cell proliferation blockers – human, duplicate replicates, primary screen (AID 580;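 active = viability at or under a set limit in both replicates, limit being median viability minus 3 SD, cut at about 48% in these data, passing the limit was not always enough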;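 note: 100% = mean luminescence of untreated wells and 0% = no signal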); details: H69AR lung tumor cells viability, ATP luminescence, 72 h; at 10 µM; stronger effect = lower value
[6] = MRP1 drug-resistance reversers in H69AR cells – cell-based, doxorubicin co-treatment, pilot screen (AID 601;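 active = viability loss from added drug above about 55%, and viability with drug at most 40%, in both replicates, limit read from the data, passing the limit was not always enough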); details: CellTiter-Glo, 72 h, at 10 µM; for differential viability (reversal): stronger effect = higher value
[7] = yeast transport mutant growth inhibition pilot in 384-well plates, post-Golgi transport modulator project (AID 636; in the data active = inhibition above about 31%); details: absorbance 615 nm, about 18 h, stronger effect = higher value
[8] = growth suppression of yeast trafficking mutant, preliminary HTS, modulators of trafficking downstream of Golgi apparatus project, 1536-format plate, OD 615 nm (AID 637; in the data active = inhibition above about 30%); details: yeast transport mutant growth, absorbance 615 nm, 18 h; stronger effect = higher value
[9] = H69AR cells + 2 uM doxorubicin, measured here: viability with 2 uM doxorubicin, stronger effect = lower value
[10] = H69AR cells, compound alone cytotoxicity

Sequence of Receptor tyrosine-protein kinase erbB-2 (Homo sapiens) (P04626 whole entry, looked up): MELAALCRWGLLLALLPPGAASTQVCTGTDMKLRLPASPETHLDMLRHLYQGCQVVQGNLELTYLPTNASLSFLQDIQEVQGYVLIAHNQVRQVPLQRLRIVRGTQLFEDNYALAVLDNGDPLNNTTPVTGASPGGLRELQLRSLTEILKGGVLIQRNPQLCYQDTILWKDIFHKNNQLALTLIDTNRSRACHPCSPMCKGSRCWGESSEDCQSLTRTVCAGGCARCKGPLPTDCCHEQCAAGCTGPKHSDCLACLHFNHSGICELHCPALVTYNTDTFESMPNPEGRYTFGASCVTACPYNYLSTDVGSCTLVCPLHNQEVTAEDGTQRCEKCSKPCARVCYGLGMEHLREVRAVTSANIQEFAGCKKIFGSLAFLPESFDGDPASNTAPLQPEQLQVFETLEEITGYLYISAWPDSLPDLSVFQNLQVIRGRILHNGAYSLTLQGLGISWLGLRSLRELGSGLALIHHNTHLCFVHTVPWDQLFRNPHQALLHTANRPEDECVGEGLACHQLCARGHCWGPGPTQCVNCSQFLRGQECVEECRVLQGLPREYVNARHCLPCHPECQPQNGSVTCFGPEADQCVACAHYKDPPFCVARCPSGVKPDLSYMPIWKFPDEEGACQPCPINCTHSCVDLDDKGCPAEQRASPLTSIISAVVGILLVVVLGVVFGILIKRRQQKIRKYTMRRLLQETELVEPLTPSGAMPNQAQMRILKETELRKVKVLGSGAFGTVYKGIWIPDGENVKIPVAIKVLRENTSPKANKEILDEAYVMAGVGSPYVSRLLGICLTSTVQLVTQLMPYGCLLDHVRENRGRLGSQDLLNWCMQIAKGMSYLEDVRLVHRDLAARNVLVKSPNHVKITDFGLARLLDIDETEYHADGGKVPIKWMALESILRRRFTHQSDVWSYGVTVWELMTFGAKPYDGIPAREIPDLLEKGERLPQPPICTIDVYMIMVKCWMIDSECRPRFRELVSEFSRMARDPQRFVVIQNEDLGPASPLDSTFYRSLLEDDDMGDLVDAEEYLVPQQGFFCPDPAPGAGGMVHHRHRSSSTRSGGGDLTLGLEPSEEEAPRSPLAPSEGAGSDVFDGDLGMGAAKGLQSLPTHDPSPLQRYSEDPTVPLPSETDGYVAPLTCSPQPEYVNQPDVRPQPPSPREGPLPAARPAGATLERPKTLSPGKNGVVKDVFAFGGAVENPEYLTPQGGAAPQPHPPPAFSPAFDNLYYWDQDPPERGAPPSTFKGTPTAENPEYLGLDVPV

SMILES | viability [1] [%] | Her2 level [2] | viability [3] | viability [4] | viability [5] | differential viability (reversal) ([6]; H69AR cells + 2 uM doxorubicin) | viability [6, 9] [%] | viability [6, 10] [%] | inhibition [7] | inhibition [8]
CCOc1ccc(S(=O)(=O)N2CCN(C(=O)c3cccn3C)CC2)cc1 | 101 | 78.5% (inactive) | 101% (inactive) | 101% (inactive) | 97.3% (inactive) | 9.79% (inactive) | 87.5 | 97.3 | -9.04% (inactive) | -2.86% (inactive)
CC(=O)Nc1ccccc1OCc1nnc(-c2cccs2)o1 | 97 | 93% (inactive) | 97% (inactive) | 82.1% (inactive) | 98.1% (inactive) | 15.9% (inactive) | 82.1 | 98.1 | -2.86% (inactive) | -3.97% (inactive)
COc1ccccc1-c1cc(C(=O)NCCCn2ccnc2)no1 | 82 | 80% (inactive) | 82% (inactive) | 88.5% (inactive) | 97.4% (inactive) | 14.3% (inactive) | 83.1 | 97.4 | -7.03% (inactive) | -2.17% (inactive)
NC1=NC(c2ccc(Br)cc2)n2c(nc3ccccc32)N1 (stereo not given) | 90 | 82% (inactive) | 90% (inactive) | 75.5% (inactive) | 81.4% (inactive) | 4.81% (inactive) | 76.6 | 81.4 | -5.13% (inactive) | -6% (inactive)
O=C(C1CCN(S(=O)(=O)Cc2ccccc2)CC1)N1CCN(c2ncccn2)CC1 | 83 | 108% (inactive) | 83% (inactive) | 115% (inactive) | 112% (inactive) | 22.3% (inactive) | 90 | 112 | -0.39% (inactive) | -2.36% (inactive)
O=C(CCN1C(=O)C2C3C=CC(C3)C2C1=O)NCCc1ccccc1Cl (stereo not given) | 95 | 68.5% (inactive) | 95% (inactive) | 94.2% (inactive) | 95.2% (inactive) | 10.5% (inactive) | 84.7 | 95.2 | -6.49% (inactive) | -5.08% (inactive)
Cc1[nH]c(=O)[nH]c(=O)c1S(=O)(=O)N(C)Cc1ccccc1 | 108 | 106% (inactive) | 108% (inactive) | 96.2% (inactive) | 105% (inactive) | 12.3% (inactive) | 92.5 | 105 | -0.66% (inactive) | -4.6% (inactive)
CCOc1ccc(C(=O)N(CN2CCCC2=O)c2ccc(C)cc2)cc1 | 125 | 114% (inactive) | 125% (inactive) | 116% (inactive) | 95.1% (inactive) | 7.87% (inactive) | 87.2 | 95.1 | -6% (inactive) | 1.94% (inactive)
COc1ccc(CC(=O)OCc2nnc(C3COc4ccccc4O3)o2)cc1OC (stereo not given) | 116 | 104% (inactive) | 116% (inactive) | 91.3% (inactive) | 104% (inactive) | 19.8% (inactive) | 83.7 | 104 | -2% (inactive) | -1.64% (inactive)
CC(C)(C)N(Cc1cc2ccccc2[nH]c1=O)C(=O)C1CCCCC1 | 104 | 118% (inactive) | 104% (inactive) | 69.4% (inactive) | 86.1% (inactive) | 3.29% (inactive) | 82.8 | 86.1 | -3.2% (inactive) | -7.21% (inactive)
Cc1nnc(NC(=O)c2ccccc2F)s1 | 100 | 101% (inactive) | 100% (inactive) | 107% (inactive) | 104% (inactive) | 13.8% (inactive) | 90.2 | 104 | -3.24% (inactive) | 4.76% (inactive)
Nc1nnc(-c2cn(-c3ccccc3)nc2-c2ccccc2)o1 | 73 | 131% (inactive) | 73% (inactive) | 77.3% (inactive) | 91.2% (inactive) | 10.7% (inactive) | 80.5 | 91.2 | 2.47% (inactive) | -15.5% (inactive)
O=c1c2ccccc2nnn1CSc1nc2cc(Cl)ccc2c(=O)n1Cc1ccco1 | 102 | 104% (inactive) | 102% (inactive) | 81.5% (inactive) | 86.4% (inactive) | 4.62% (inactive) | 81.7 | 86.4 | -0.53% (inactive) | -4.03% (inactive)
Cc1ccc(S(=O)(=O)C2(C(=O)Nc3cccnc3)CC2)cc1 | 92.5 | 96% (inactive) | 92.5% (inactive) | 91.6% (inactive) | 98.4% (inactive) | 3.19% (inactive) | 95.2 | 98.4 | -1.67% (inactive) | -8.67% (inactive)
CCOC(=O)CC(=O)CSc1[nH]c(=O)cc(C)c1C#N | 87.5 | 106% (inactive) | 87.5% (inactive) | 99.3% (inactive) | 108% (inactive) | 4.69% (inactive) | 104 | 108 | -4.8% (inactive) | -0.16% (inactive)
Cc1ccc(NC(=O)CN2CC(C)SC2=NC2CCCCC2)cc1 (stereo not given) | 84.5 | 113% (inactive) | 84.5% (inactive) | 96% (inactive) | 83.9% (inactive) | 0.935% (inactive) | 83 | 83.9 | -6.8% (inactive) | 1.94% (inactive)
O=c1c2c3nc4ccccc4nc3n(CC3CCCO3)c2ncn1CCc1ccccc1 (stereo not given) | 97 | 83.5% (inactive) | 97% (inactive) | 76.2% (inactive) | 70.4% (inactive) | 38.6% (inactive) | 31.8 | 70.4 | -6.93% (inactive) | -2.62% (inactive)
CN(C)CCCN1C(=O)C(=O)/C(=C(/O)c2ccncc2)C1c1cccc(Br)c1 (stereo not given) | 90.5 | 97% (inactive) | 90.5% (inactive) | 118% (inactive) | 94.5% (inactive) | 5.26% (inactive) | 89.3 | 94.5 | -2.93% (inactive) | -5.9% (inactive)
CCOc1ccc(N2CC(C(=O)Nc3cccc(C)c3C)CC2=O)cc1 (stereo not given) | 118 | 110% (inactive) | 118% (inactive) | 111% (inactive) | 108% (inactive) | 12.1% (inactive) | 95.9 | 108 | -3.47% (inactive) | -4.43% (inactive)
CC(=O)Nc1nc(-c2ccc(Cl)cc2)nc(C)c1C(C)=O | 96.5 | 89.5% (inactive) | 96.5% (inactive) | 89% (inactive) | 104% (inactive) | 9.83% (inactive) | 94.6 | 104 | -3.65% (inactive) | -2.83% (inactive)
N#CC1=C(N)Oc2n[nH]c(-c3ccncc3)c2C1c1ccsc1 (stereo not given) | 88 | 95% (inactive) | 88% (inactive) | 113% (inactive) | 87.7% (inactive) | -6.48% (inactive) | 94.2 | 87.7 | 0.53% (inactive) | -4% (inactive)
Cc1ccccc1-c1nc(CS(=O)(=O)CC(=O)NCc2ccc3c(c2)OCO3)c(C)o1 | 99 | 89% (inactive) | 99% (inactive) | 87.3% (inactive) | 87.8% (inactive) | 2.28% (inactive) | 85.5 | 87.8 | -4.53% (inactive) | 3.61% (inactive)
Cc1nc2ccccc2c2oc(C(=O)NCc3ccccn3)cc12 | 81 | 88% (inactive) | 81% (inactive) | 81.4% (inactive) | 96.8% (inactive) | 2.25% (inactive) | 94.6 | 96.8 | -1.73% (inactive) | -2.3% (inactive)
CCOC(=O)c1c(C)[nH]c(C)c1C(=O)COc1ccc(NC(=O)c2ccco2)cc1 | 88.5 | 102% (inactive) | 88.5% (inactive) | 91.8% (inactive) | 86.9% (inactive) | -6.89% (inactive) | 93.8 | 86.9 | -1.43% (inactive) | 3.65% (inactive)
CCN(c1cccc(C(F)(F)F)c1)S(=O)(=O)c1ccc2c(c1)CCN2C(=O)C1CC1 | 99 | 120% (inactive) | 99% (inactive) | 65.8% (inactive) | 82.5% (inactive) | -0.405% (inactive) | 82.9 | 82.5 | -3.42% (inactive) | -1% (inactive)
CC(C)(C)NC(=O)Cn1nnnc1-c1nonc1N | 93 | 94.5% (inactive) | 93% (inactive) | 109% (inactive) | 105% (inactive) | 13.3% (inactive) | 91.3 | 105 | -6.53% (inactive) | 5.25% (inactive)
C=CCn1c(SCC(=O)NCCCC)nc2scc(-c3ccco3)c2c1=O | 91.5 | 75.5% (inactive) | 91.5% (inactive) | 95.4% (inactive) | 88.8% (inactive) | 2.11% (inactive) | 86.7 | 88.8 | 0.13% (inactive) | -1.48% (inactive)
CCCN1CCC(NC(=O)Nc2ccc(OC)c(OC)c2)CC1 | 124 | 96.5% (inactive) | 124% (inactive) | 111% (inactive) | 90.7% (inactive) | 4.61% (inactive) | 86.1 | 90.7 | -1.69% (inactive) | -2.33% (inactive)
COc1cc(S(=O)(=O)N2CCOCC2)ccc1NC(=O)COC(=O)c1ccccn1 | 114 | 92% (inactive) | 114% (inactive) | 85.8% (inactive) | 84.8% (inactive) | -12.8% (inactive) | 97.6 | 84.8 | -6.71% (inactive) | -0.18% (inactive)
